Bioassay records (PubChem BioAssay)
mIAP block – blocks mouse intestinal alkaline phosphatase. purified mouse IAP, CDP-Star luminescence, 30 min. inhibition, % at 10 µM. hit rate 0.2% among 330,000;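 active = inhibition of at least 40% at 10 µM in the primary screen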;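 note: plate controls were DMSO with enzyme for no effect and no enzyme wells for full effect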
bIAP activator – increases bovine intestinal alkaline phosphatase activity; purified bovine IAP, CDP-star luminescence, 30 min; active compounds read high; fold of DMSO-control signal, blank-subtracted; activation factor at 20 µM; hit rate 0.17% among 200,000; AID 1016;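 active = activation factor of 2 or more at 20 µM, a signal rise over negative controls twice the positive control's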
mIAP act – mouse IAP activation; muIAP, CDP-Star luminescence, 30 min; active compounds read high; 1 = vehicle-only enzyme signal, 0 = enzyme-free wells; activation factor at 10 µM; hit rate 0.24% among 330,000; AID 2805;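 active = activation factor of at least 2 at 20 µM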
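also added = chemiluminescent substrate CDP-Star | test system = mouse IAP enzyme | signal = chemiluminescence readout | compound = DMSO-dissolved test compounds | incubation = 30 min at room temperature | benchmarks = DMSO wells, no-enzyme wells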
bIAP inhibitor – intestinal alkaline phosphatase (bovine) inhibition | AID 1019 | purified bovine IAP, CDP-star luminescence, 30 min | inhibition, % at 20 µM | 190,000 tested, under 10 active;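 active = over 50% inhibition of intestinal alkaline phosphatase at 20 µM in the single-dose screen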
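test system = bovine IAP enzyme | medium = DEA buffer 100 mM, pH 9.8, with MgCl2 1.0 mM, ZnCl2 0.02 mM | detection = luminescence | dosing = single compound dose of 20 µM, 2% DMSO final | incubation = 30 min reaction at room temperature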
hIAP act – increases human intestinal alkaline phosphatase activity; P09923; purified human IAP, CDP-Star luminescence, 30 min; active compounds read high; 1 = vehicle-only enzyme, 0 = enzyme-free background; activation factor at 10 µM; hit rate 0.16% among 330,000;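 active = activation factor of the enzyme at least 2-fold when tested at 20 µM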
Target sequence (P09923 whole entry, looked up): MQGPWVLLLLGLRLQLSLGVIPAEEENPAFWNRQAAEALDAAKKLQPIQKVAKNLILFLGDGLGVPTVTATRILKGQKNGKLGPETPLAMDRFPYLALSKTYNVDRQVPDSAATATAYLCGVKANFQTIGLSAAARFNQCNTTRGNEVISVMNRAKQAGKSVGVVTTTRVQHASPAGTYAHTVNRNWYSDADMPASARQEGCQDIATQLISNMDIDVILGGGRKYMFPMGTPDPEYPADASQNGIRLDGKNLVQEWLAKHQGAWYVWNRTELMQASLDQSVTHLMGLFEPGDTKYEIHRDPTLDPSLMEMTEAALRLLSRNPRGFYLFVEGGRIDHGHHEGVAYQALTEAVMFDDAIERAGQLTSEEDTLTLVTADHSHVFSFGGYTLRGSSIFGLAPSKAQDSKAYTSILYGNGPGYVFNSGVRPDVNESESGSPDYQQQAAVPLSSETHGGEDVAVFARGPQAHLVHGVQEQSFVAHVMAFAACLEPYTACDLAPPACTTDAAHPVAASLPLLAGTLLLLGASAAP
hIAP block – blocks human intestinal alkaline phosphatase. P09923. purified IAP, CDP-Star luminescence, 30 min. inhibition, % at 10 µM. hit rate 0.12% among 330,000;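 active = inhibition reaching a set limit with compound at 10 µM in the primary screen, cut at about 35% in these data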;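 note: plate controls were DMSO wells with enzyme for no effect and no-enzyme buffer wells for full effect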
Starred values were filed as active, the others as inactive; i = inactive; nt = not tested or not shown. A selection: hits, their analogues and other compounds. The true share with any hit is near 0.72%.

SMILES | mIAP block | bIAP activator | mIAP act | bIAP inhibitor | hIAP act | hIAP block
Cc1ccc(S(=O)(=O)Nc2ccc3c(c2)CC(=O)N([C@H](C)CO)C[C@@H](C)[C@H](CN(C)S(=O)(=O)c2ccccc2)O3)cc1 | 3 | nt | 0.97 | nt | 1.1 | -7
Cc1ccc(NC(=S)NC2CCCCC2)cc1S(=O)(=O)N(C)C | -136 | 1.2 | 2.4* | -23 | 1.4 | -35
COc1ccc(C(=O)N2CCC3(CC2)NCCc2[nH]cnc23)cc1 | -7 | nt | 1.1 | nt | 1.2 | -21
CCOC(=O)N1CCN(C(=O)C(=O)Nc2sc3c(c2C(N)=O)CC(C)(C)OC3)CC1 | 2 | nt | 0.98 | nt | 0.98 | 2
Cc1ccc(S(=O)(=O)N2C(=O)CCC2C(=O)O/N=C(\N)c2cccc([N+](=O)[O-])c2)cc1 (stereo unspecified) | 4 | nt | 0.95 | nt | 1.2 | -20
Cc1csc2c(N3CCN(C(=O)Nc4ccc(Cl)c(Cl)c4)CC3)ncnc12 | -139 | nt | 2.4* | nt | 1.4 | -43
CCC(C)NC(=O)Cc1c(C)c2cc3c(cc2oc1=O)OC(C)(C)CC3 (stereo unspecified) | -6 | nt | 1.1 | nt | 1 | -4
C#CCOCCOCCOCCNc1nc(N2CCN(C(=O)[C@H](Cc3cc4ccccc4[nH]3)n3cc([C@@H](N)C(C)CC)nn3)CC2)nc(N2CCN(C(=O)[C@H](Cc3cc4ccccc4[nH]3)n3cc([C@@H](N)Cc4ccc(O)cc4)nn3)CC2)n1 (stereo partly specified) | -108 | 2.2* | 2.1* | -116 | 1.1 | -11
CC(C)NC(=O)N(C)C[C@H]1Oc2ccc(NC(=O)Nc3ccc(C(F)(F)F)cc3)cc2C(=O)N([C@H](C)CO)C[C@@H]1C | -139 | nt | 2.4* | nt | 1.1 | -7
COc1ccccc1NC(=S)NCCC(c1ccccc1)c1ccccc1 | -108 | 1 | 2.1* | 2 | 1.1 | -6
CC(C)(C)c1ccc(NC(=O)COc2ccc(-n3ccnc3)cc2)cc1 | -23 | 2.6* | 1.2 | -165 | 1.1 | -7
CCCN1C=CC(=C/C=C(\C#N)C(=O)OCC)C=C1 | 26 | 0.5 | 0.74 | 49 | 0.63 | 37*
COc1ccc(Br)cc1C1CC(=O)C(C)C(c2cc(Br)ccc2OC)N1 (stereo unspecified) | -6 | nt | 1.1 | nt | 1.1 | -5
CC1CCCC(NC(=S)Nc2cccc(S(=O)(=O)N(C)C)c2)C1C (stereo unspecified) | -392 | 1 | 4.9* | 4 | 1.2 | -23
Fc1ccc(-c2n[nH]c(=S)n2/N=C/c2c[nH]c3ccccc23)cc1 | -16 | 2.1* | 1.2 | -113 | 1.3 | -28
CC1CCCC(NC(=O)COC(=O)[C@@H](NC(=O)c2ccco2)C(C)C)C1C (stereo partly specified) | 4 | 1.2 | 0.96 | -16 | 1.3 | -28
NC(=O)c1c(NC(=O)C2c3ccccc3Oc3ccccc32)sc2c1CCCCC2 | 12 | 0.9 | 0.88 | 11 | 0.89 | 11
O=C(NCC1CCN(Cc2ccccc2F)CC1)Nc1ccccc1F | -30 | nt | 1.3 | nt | 1.1 | -7
CCCCN(C(=O)c1c(-c2ccccc2)noc1C)c1c(N)n(CCC)c(=O)[nH]c1=O | 1 | nt | 0.99 | nt | 1 | -2
O=C1NC(=S)S/C1=C\c1coc2ccc(O)cc2c1=O | 46* | nt | 0.54 | nt | 0.87 | 13
CNC[C@@H]1Oc2ccc(NC(=O)Nc3ccccc3)cc2C(=O)N([C@@H](C)CO)C[C@H]1C | -132 | nt | 2.3* | nt | 1.1 | -8
Cc1ccc(CN2CCN(Cc3cc4ccccc4o3)CC2CCO)cc1 (stereo unspecified) | -8 | nt | 1.1 | nt | 0.93 | 7
CCn1nc(C)c(/C=N/NC(=O)c2ccc3c(c2)c(C)c(C)n3Cc2ccccc2)c1C | -326 | 7* | 4.3* | i | 0.84 | 16
COc1ccc(Cl)cc1NC(=O)CN1CCC(n2nnc3cc(C)ccc32)CC1 | -15 | 5.3* | 1.2 | -435 | 0.91 | 9
Cc1ccc(-n2ncc3c(N4CCCC(C)C4)ncnc32)c(C)c1 (stereo unspecified) | 44* | nt | 0.56 | nt | 1.1 | -11
SMILES | mIAP block | bIAP activator | mIAP act | bIAP inhibitor | hIAP act | hIAP block
COC(=O)c1ccc(NC(=O)C2CC3CCC2C3)cc1 (stereo unspecified) | -7 | nt | 1.1 | nt | 0.94 | 6
COc1ccc(-n2nc3c(c2NC(=O)c2ccc4c(c2)OCO4)CS(=O)(=O)C3)cc1 | 3 | nt | 0.97 | nt | 1 | -4
CC(NC(=O)Nc1ccc([N+](=O)[O-])cc1)C(c1ccccc1)N1CCOCC1 (stereo unspecified) | 2 | 1.3 | 0.98 | -30 | 0.98 | 2
Cc1ccc(C)c(NC(=O)CCC(=O)N/N=C/c2ccc[nH]2)c1 | 36 | 0.9 | 0.64 | 8 | 0.91 | 9
Cc1ccc(S(=O)(=O)Nc2ccc(NC(=O)Nc3cccc(C(F)(F)F)c3)cc2)cc1 | -161 | 0.9 | 2.6* | 13 | 1.1 | -9
O=C(Nc1cccc(Cl)c1)N1CCN2C(=O)c3ccccc3C12c1ccccc1 (stereo unspecified) | -108 | 1.1 | 2.1* | -8 | 0.83 | 17
C/C(=N\NC(=O)C1CCCC1)c1ccc(Cl)c(Cl)c1 | 63* | nt | 0.37 | nt | 1.4 | -40
Cc1ccc(NC2=NC3(CCCCC3)N=C(N)N2)c(C)c1 | -14 | 3.7* | 1.1 | -272 | 1.5 | -49
C[C@@H](NC(=O)[C@@H]1Cc2ccccc2CN1C(=O)OC(C)(C)C)C(=O)NC1CCCCC1 | -3 | nt | 1 | nt | 0.83 | 17
CC(OC(=O)Cn1[nH]c(=O)c2ccccc2c1=O)C(=O)c1ccccc1 (stereo unspecified) | 3 | nt | 0.97 | nt | 1.3 | -29
CC1CC(C)CN(S(=O)(=O)c2ccc3c(c2)CCN3C(=O)C2CC2)C1 (stereo unspecified) | 1 | nt | 0.99 | nt | 0.92 | 8
CC1=C(C(=O)OCc2ccccc2)C(c2ccccc2[N+](=O)[O-])NC(=O)N1C (stereo unspecified) | 8 | nt | 0.92 | nt | 0.81 | 19
CC(=O)c1ccc(NC(=O)c2ccccc2-c2ccccc2C(=O)O)cc1 | 13 | nt | 0.87 | nt | 1.1 | -6
Cc1cc(C)cc(NC(=O)Nc2ccc(N3CCCCC3)cc2)c1 | -100 | nt | 2* | nt | 1.2 | -18
CSc1ccccc1NC(=O)Nc1cccc(Cl)c1 | -113 | 0.9 | 2.1* | 6 | 0.91 | 9
NC(=O)C1Cc2ccccc2CN1C(=O)c1nn(Cc2ccccc2)c(=O)c2ccccc12 (stereo unspecified) | 10 | nt | 0.9 | nt | 0.95 | 5
COC(=O)c1ccc2c(c1)C(C)(C)C(/C=C/c1ccc(O)cc1)=[N+]2C | 12 | 0.2 | 0.89 | nt | 0.5 | 50*
CCOc1ccc(S(=O)(=O)Nc2ncn[nH]2)cc1 | 0 | nt | 1 | nt | 0.89 | 11
O=C(NCCc1ccccc1)C(=O)Nc1ccc([N+](=O)[O-])cc1 | -6 | 1.1 | 1.1 | -14 | 1 | -4
CCc1c(O)nc(SCC(=O)Nc2nc3ccccc3s2)n(C2CCCCC2)c1=O | 20 | nt | 0.8 | nt | 1.4 | -45
COc1ccc(C(=O)NNC(=S)NC(=O)C(C)(C)C)cc1 | -6 | 1.7 | 1.1 | -71 | 2.1* | -109
O=Cc1cc(CCC(=O)O)ccc1O | -6 | nt | 1.1 | nt | 0.97 | 2
COc1ccc(-c2cc(NCc3ccccn3)n3ncnc3n2)cc1 | -81 | 7.4* | 1.8 | i | 0.98 | 2
